In general, half-life refers to how long it takes for the measured level to halve. Read a high half-life as slow decline. A word on the AUC(0-inf): it is total exposure, with the tail of the curve extrapolated. Read a high AUC(0-inf) as high exposure.

A short description of data set [1]: Half life in human plasma […] by LC/MS/MS analysis. It counts as ADME, cell-free. In short, it runs like this:
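Pooled human plasma adjusted to pH 7.4 and prewarmed, then spiked to 2 μM final from a 200 μM DMSO working solution, in duplicate. Sampled at 0, 10, 30, 60 and 120 min and quenched with acetonitrile containing tolbutamide and buspirone. LC/MS/MS (MRM) peak area ratios; ke from linear regression of the initial linear phase, t1/2 = ln2/ke.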

Data set [2] relates to Mus musculus. Briefly: Subacute toxicity in ICR mouse assessed as clinical signs of toxicity at 100 to 1000 mg/kg, administered once a day via oral gavage for 14 days. It counts as organism-based. Particulars: in vivo, 336 h. In short, it runs like this: (§1)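 ICR mice, 22−25 g, 5 per sex per group, gavaged daily for 14 days at 100, 500 or 1000 mg/kg in 30% PEG400/30% Tween 20/20% corn oil/20% water, with a vehicle control group. Observed daily for body weight change, skin and fur, inflammation and necrosis. Animals anesthetized on day 15; organ weights (liver, kidney) taken. Serum SGOT/SGPT compared with controls.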

The subject of data set [3] is Mus musculus. The data set is described as follows: Acute toxicity in ICR mouse assessed as mortality at 150 to 1800 mg/kg, administered via oral gavage measured once a day over 14 days. It counts as organism-based. To be noted: in vivo, 336 h. Summed up: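 ICR mice, 22−25 g, 5 per sex per group. Single oral gavage at 150, 500, 1200 or 1800 mg/kg in vehicle of 30% PEG400/30% Tween 20/20% corn oil/20% water, with a vehicle control. Mortality, morbidity, clinical signs and body weight change recorded once daily for 14 days.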

Data set [4] deals with Mus musculus. Briefly: Subacute toxicity in ICR mouse assessed as macroscopic pathologic findings at 100 to 1000 mg/kg, administered once a day via oral gavage for 14 days. It counts as organism-based. To be noted: in vivo, 336 h. Summed up: as §1
Data set [5] deals with Canis familiaris. Briefly: Toxicity in Beagle dog at 150 mg/kg, administered via oral gavage measured up to 24 hrs post dose. It counts as organism-based, Canis lupus familiaris. To be noted: in vivo. Summed up: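 Six Beagle dogs (three male, three female) given one oral gavage dose of 150 mg/kg in 20% w/v hydroxypropyl-β-cyclodextrin in water. Animals watched for clinical symptoms and adverse events while plasma was sampled over 24 h.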

The nature of data set [6]: Half life in Beagle dog at 150 mg/kg, administered via oral gavage measured up to 24 hrs post dose by LC/MS/MS analysis. The data set is classed as ADME, organism-based, Canis lupus familiaris. Particulars: in vivo. Summed up: (§2)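 Beagle dogs, 3 per sex, given a single oral gavage dose of 150 mg/kg in 20% w/v hydroxypropyl-β-cyclodextrin in water, 2.5 mL/kg. K2EDTA blood taken by venipuncture at 0.5, 0.75, 1, 2, 4, 6, 8, 12 and 24 h. Plasma extracted with ice-cold acetonitrile, then LC/MS/MS in positive MRM mode with zolpidem as internal standard. Noncompartmental analysis; mean ± SD.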

The nature of data set [7]: AUC (0 to infinity) in Beagle dog at 150 mg/kg, administered via oral gavage measured up to 24 hrs post dose by LC/MS/MS analysis. The data set is classed as ADME, organism-based, Canis lupus familiaris. Also noted: dose 150 mg/kg, route oral, time infinity. To be noted: in vivo. Summed up:
as §2

The test system of data set [8] is Huh-7. The data set is described as follows: Cytotoxicity against human HuH7 cells assessed as reduction in cell viability up to 100 uM after 72 hrs by Cell Titer-Fluor Cell assay. It counts as cell-based. Particulars: huh-7, 72 h. Summed up:
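Huh7 cells carrying HCV genotype 1b replicon, 8000 per well, in duplicate 3-fold dilution series with 0.5% DMSO final; 72 h at 37 °C, 5% CO2. Viability read by Cell Titer-Fluor fluorescence after 5 min; replicon inhibition read by Bright-Glo luciferase luminescence in the same wells. EC50 and CC50 come from curve fitting.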

Data set [9] has as its system Mus musculus. The data set is described as follows: Subacute toxicity in ICR mouse assessed as mortality at 100 to 1000 mg/kg, administered once a day via oral gavage for 14 days. To be noted: in vivo, 336 h. The data set is classed as organism-based. Summed up:
as §1

The test system of data set [10] is Mus musculus. The data set is described as follows: Subacute toxicity in ICR mouse assessed as effect on glomerulus at 100 to 1000 mg/kg, administered once a day via oral gavage for 14 days by hematoxylin/eosin-staining based microscopic analysis. It counts as organism-based. Particulars: in vivo, 336 h. Summed up:
(§3)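 Same 14-day daily oral gavage design as the subacute study (ICR mice, 5 per sex per group, 100/500/1000 mg/kg or vehicle). Liver and kidney taken after anesthesia on day 15, processed routinely, cut as 5 μm paraffin sections, stained with hematoxylin and eosin and examined microscopically.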

Data set [11] deals with Mus musculus. The data set is described as follows: Subacute toxicity in ICR mouse assessed as effect on tubules at 100 to 1000 mg/kg, administered once a day via oral gavage for 14 days by hematoxylin/eosin-staining based microscopic analysis. Particulars: in vivo, 336 h. It counts as organism-based. Summed up:
as §3

Data set [12] deals with T1, Liver carboxylesterase 1 (Homo sapiens, UniProt P23141).
T1 sequence (P23141 whole entry): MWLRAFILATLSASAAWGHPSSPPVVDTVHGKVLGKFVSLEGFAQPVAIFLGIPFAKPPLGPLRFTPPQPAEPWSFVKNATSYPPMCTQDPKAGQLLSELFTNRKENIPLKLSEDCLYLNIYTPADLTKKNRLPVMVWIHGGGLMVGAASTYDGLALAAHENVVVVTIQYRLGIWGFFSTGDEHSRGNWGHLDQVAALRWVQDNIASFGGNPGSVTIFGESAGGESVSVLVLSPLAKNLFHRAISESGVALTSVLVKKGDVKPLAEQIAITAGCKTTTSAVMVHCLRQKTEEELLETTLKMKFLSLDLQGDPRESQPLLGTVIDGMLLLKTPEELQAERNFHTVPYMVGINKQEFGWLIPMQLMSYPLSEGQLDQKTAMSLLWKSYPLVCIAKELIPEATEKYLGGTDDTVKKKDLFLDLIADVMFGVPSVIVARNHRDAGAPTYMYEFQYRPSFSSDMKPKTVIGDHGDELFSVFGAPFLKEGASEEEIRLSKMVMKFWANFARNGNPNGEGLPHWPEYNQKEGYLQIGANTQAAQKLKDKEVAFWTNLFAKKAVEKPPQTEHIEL
The data set is described as follows: Drug metabolism in human HuH7 cells assessed as carboxylesterase 1-mediated (S)-2-((R)-(((2R,3R,4R,5R)-5-(4-butyramido-2-oxopyrimidin-1(2H)-yl)-4-fluoro-3-hydroxy-4-methyltetrahydrofuran-2-yl)methoxy)(hydroxy)phosphorylamino)propanoic acid metabolite formation at 50 uM after 24 hrs by LC/MS/MS analysis. It counts as ADME, cell-based. Summed up: (§4)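 Huh-7 cells plated at 0.35 million/mL in DMEM with 10% FBS (about 1 million per well at dosing) and grown 18 h. At each time point cells were washed with cold saline and lysed in methanol with internal standard. Semiquantified by LC/MS/MS MRM as Δ mean peak-area ratio relative to t0.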

Data set [13] can be described thus: Drug metabolism in human HuH7 cells assessed as nucleoside diphosphate kinase-mediated ((2R,3R,4R,5R)-5-(4-amino-2-oxopyrimidin-1(2H)-yl)-4-fluoro-3-hydroxy-4-methyltetrahydrofuran-2-yl)methyl tetrahydrogen triphosphate metabolite formation at 50 uM after 48 hrs by LC/MS/MS analysis. It counts as ADME, cell-based. Summed up:
as §4

Data set [14] deals with Mus musculus. The data set is described as follows: Subacute toxicity in ICR mouse assessed as effect on renal architecture at 100 to 1000 mg/kg, administered once a day via oral gavage for 14 days by hematoxylin/eosin-staining based microscopic analysis. To be noted: in vivo, 336 h. The data set is classed as organism-based. Summed up:
as §3

The nature of data set [15]: Drug metabolism in human HuH7 cells assessed as carboxylesterase-mediated (S)-2-((S)-(((2R,3R,4R,5R)-5-(4-amino-2-oxopyrimidin-1(2H)-yl)-4-fluoro-3-hydroxy-4-methyltetrahydrofuran-2-yl)methoxy)(hydroxy)phosphoryloxy)propanoic acid metabolite formation at 50 uM after 24 hrs by LC/MS/MS analysis. The data set is classed as ADME, cell-based. In short, it runs like this:
as §4

Regarding `CCCC(=O)Nc1ccn([C@@H]2O[C@H](CO[P@@](=O)(N[C@@H](C)C(=O)OC(C)C)Oc3ccccc3)[C@@H](O)[C@@]2(C)F)c(=O)n1`, the half-life is more than 3.85 h in data set [1] and 14.2 h in [6]. In addition, the Activity entry in [2], in data set [3], in [4], in [5], in [8] and in data set [9] was “Non-Toxic” each time. Besides, the Activity result in data set [10], in data set [11] and in data set [14] was “Non-Toxic” each time. The same molecule returned an AUC(0-inf) in data set [7] of 411 ng·h/mL. The Drug metabolism entry in [12], in data set [13] and in [15] was “Metabolite_Detected” throughout.

The values are drawn from ChEMBL document CHEMBL4011639, “Discovery of Novel Nucleotide Prodrugs with Improved Potency Against HCV Variants Carrying NS5B S282T Mutation” (J Med Chem, 2017).
